According to ChEMBL document CHEMBL3763128, “Synthesis and antibacterial evaluation of novel 4″-glycyl linked quinolyl-azithromycins with potent activity against macrolide-resistant pathogens” (2016):
Values after ≈ are worked out from the molar mass of the structure shown.

Key:
Type in all cases: functional
[1] = tested on: Haemophilus influenzae; experiment: Antibacterial activity against Haemophilus influenzae by agar microdilution method
Outline: (§1)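 MIC by agar microdilution following NCCLS guidelines. Values in μg/mL. Only differences of more than one twofold dilution were treated as significant. Ery-S denotes erythromycin-susceptible strains.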

[2] = tested on: Staphylococcus aureus; experiment: Antibacterial activity against efflux mediated macrolide resistant Staphylococcus aureus by agar microdilution method
Outline: (§2)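 Agar microdilution per NCCLS guidelines; MIC reported in μg/mL; differences treated as significant only when more than a factor of 2 (one dilution) apart.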

[3] = tested on: Staphylococcus aureus; experiment: Antibacterial activity against inducibly macrolide-lincosamide-streptogramin B resistant Staphylococcus aureus by agar microdilution method; outline: as §2
[4] = tested on: Streptococcus pneumoniae; experiment: Antibacterial activity against erythromycin-susceptible Streptococcus pneumoniae by agar microdilution method; outline: as §1
[5] = tested on: Moraxella catarrhalis; experiment: Antibacterial activity against Moraxella catarrhalis by agar microdilution method; outline: as §1
[6] = tested on: Staphylococcus aureus; experiment: Antibacterial activity against constitutive macrolide-lincosamide-streptogramin B resistant Staphylococcus aureus by agar microdilution method; outline: as §2
[7] = tested on: Streptococcus pneumoniae; experiment: Antibacterial activity against constitutive macrolide-lincosamide-streptogramin B resistant Streptococcus pneumoniae by agar microdilution method; outline: as §2
[8] = tested on: Streptococcus pneumoniae; experiment: Antibacterial activity against efflux mediated macrolide resistant Streptococcus pneumoniae by agar microdilution method; outline: as §2
[9] = tested on: Streptococcus pyogenes; experiment: Antibacterial activity against erythromycin-susceptible Streptococcus pyogenes by agar microdilution method; outline: as §1
[10] = tested on: Streptococcus pyogenes; experiment: Antibacterial activity against constitutive macrolide-lincosamide-streptogramin B resistant Streptococcus pyogenes by agar microdilution method; outline: as §2
[11] = tested on: Staphylococcus aureus; experiment: Antibacterial activity against erythromycin-susceptible Staphylococcus aureus by agar microdilution method; outline: as §1
[12] = tested on: Streptococcus pyogenes; experiment: Antibacterial activity against inducibly macrolide-lincosamide-streptogramin B resistant Streptococcus pyogenes by agar microdilution method; outline: as §2
[13] = tested on: Streptococcus pyogenes; experiment: Antibacterial activity against efflux mediated macrolide resistant Streptococcus pyogenes by agar microdilution method; outline: as §2

SMILES	MIC [1] [µg/mL]	MIC [2] [µg/mL]	MIC [3] [µg/mL]	MIC [4] [µg/mL]	MIC [5] [µg/mL]	MIC [6] [µg/mL]	MIC [7] [µg/mL]	MIC [8] [µg/mL]	MIC [9] [µg/mL]	MIC [10] [µg/mL]	MIC [11] [µg/mL]	MIC [12] [µg/mL]	MIC [13] [µg/mL]
CCC1OC(=O)[C@H](C)[C@@H](O[C@H]2C[C@@](C)(OC)[C@@H](OC(=O)CNC(=O)CCNCCNc3cc4c(cc3F)c(=O)c(C(=O)O)cn4C3CC3)[C@H](C)O2)C(C)[C@@H](O[C@@H]2O[C@H](C)C[C@H](N(C)C)[C@H]2O)[C@](C)(O)C[C@@H](C)CN(C)[C@H](C)[C@@H](O)[C@]1(C)O (single isomer, unassigned)	4 (≈ 3.43 µM)	2 (≈ 1.72 µM)	8 (≈ 6.86 µM)	≤ 0.125	1 (≈ 0.858 µM)	> 64	4 (≈ 3.43 µM)	1 (≈ 0.858 µM)	≤ 0.125	4 (≈ 3.43 µM)	0.25 (≈ 0.215 µM)	1 (≈ 0.858 µM)	2 (≈ 1.72 µM)
CCC1OC(=O)[C@H](C)[C@@H](O[C@H]2C[C@@](C)(OC)[C@@H](OC(=O)CNCCCNCCOCCOCCNc3cc4c(cc3F)c(=O)c(C(=O)O)cn4C3CC3)[C@H](C)O2)C(C)[C@@H](O[C@@H]2O[C@H](C)C[C@H](N(C)C)[C@H]2O)[C@](C)(O)C[C@@H](C)CN(C)[C@H](C)[C@@H](O)[C@]1(C)O (single isomer, unassigned)	4 (≈ 3.23 µM)	2 (≈ 1.61 µM)	4 (≈ 3.23 µM)	≤ 0.125	2 (≈ 1.61 µM)	> 64	2 (≈ 1.61 µM)	1 (≈ 0.807 µM)	≤ 0.125	4 (≈ 3.23 µM)	≤ 0.125	0.5 (≈ 0.403 µM)	1 (≈ 0.807 µM)
CCC1OC(=O)[C@H](C)[C@@H](O[C@H]2C[C@@](C)(OC)[C@@H](OC(=O)CNC(=O)CCNCCOCCOCCNc3cc4c(cc3F)c(=O)c(C(=O)O)cn4C3CC3)[C@H](C)O2)C(C)[C@@H](O[C@@H]2O[C@H](C)C[C@H](N(C)C)[C@H]2O)[C@](C)(O)C[C@@H](C)CN(C)[C@H](C)[C@@H](O)[C@]1(C)O (single isomer, unassigned)	8 (≈ 6.38 µM)	16 (≈ 12.8 µM)	32 (≈ 25.5 µM)	≤ 0.125	2 (≈ 1.6 µM)	> 64	8 (≈ 6.38 µM)	4 (≈ 3.19 µM)	≤ 0.125	32 (≈ 25.5 µM)	0.5 (≈ 0.399 µM)	4 (≈ 3.19 µM)	16 (≈ 12.8 µM)
CCC1OC(=O)[C@H](C)[C@@H](O[C@H]2C[C@@](C)(OC)[C@@H](OC(=O)CNCCSc3cnc4ccccc4n3)[C@H](C)O2)C(C)[C@@H](O[C@@H]2O[C@H](C)C[C@H](N(C)C)[C@H]2O)[C@](C)(O)C[C@@H](C)CN(C)[C@H](C)[C@@H](O)[C@]1(C)O (single isomer, unassigned)	4 (≈ 4.02 µM)	2 (≈ 2.01 µM)	0.5 (≈ 0.503 µM)	≤ 0.125	1 (≈ 1.01 µM)	> 64	16 (≈ 16.1 µM)	–	≤ 0.125	16 (≈ 16.1 µM)	2 (≈ 2.01 µM)	4 (≈ 4.02 µM)	0.25 (≈ 0.251 µM)
CCC1OC(=O)[C@H](C)[C@@H](O[C@H]2C[C@@](C)(OC)[C@@H](OC(=O)CNCCCNCCNc3cc4c(cc3F)c(=O)c(C(=O)O)cn4C3CC3)[C@H](C)O2)C(C)[C@@H](O[C@@H]2O[C@H](C)C[C@H](N(C)C)[C@H]2O)[C@](C)(O)C[C@@H](C)CN(C)[C@H](C)[C@@H](O)[C@]1(C)O (single isomer, unassigned)	1 (≈ 0.868 µM)	0.5 (≈ 0.434 µM)	1 (≈ 0.868 µM)	≤ 0.125	0.25 (≈ 0.217 µM)	> 64	0.5 (≈ 0.434 µM)	–	≤ 0.125	1 (≈ 0.868 µM)	≤ 0.125	0.25 (≈ 0.217 µM)	0.5 (≈ 0.434 µM)
CC[C@@H]1OC(=O)[C@H](C)[C@@H](O[C@@H]2C[C@](C)(OC)[C@H](O)[C@@H](C)O2)[C@@H](C)[C@@H](O[C@@H]2O[C@H](C)C[C@H](N(C)C)[C@H]2O)[C@](C)(O)C[C@@H](C)CN(C)[C@H](C)[C@@H](O)[C@]1(C)O	1 (≈ 1.34 µM)	32 (≈ 42.7 µM)	> 64	≤ 0.125	0.25 (≈ 0.334 µM)	> 64	> 64	8 (≈ 10.7 µM)	≤ 0.125	> 64	1 (≈ 1.34 µM)	> 64	16 (≈ 21.4 µM)
CCC1OC(=O)[C@H](C)[C@@H](O[C@H]2C[C@@](C)(OC)[C@@H](OC(=O)CNC(=O)CNC(=O)CSc3cnc4ccccc4n3)[C@H](C)O2)C(C)[C@@H](O[C@@H]2O[C@H](C)C[C@H](N(C)C)[C@H]2O)[C@](C)(O)C[C@@H](C)CN(C)[C@H](C)[C@@H](O)[C@]1(C)O (single isomer, unassigned)	4 (≈ 3.75 µM)	2 (≈ 1.88 µM)	0.5 (≈ 0.469 µM)	≤ 0.125	4 (≈ 3.75 µM)	> 64	16 (≈ 15 µM)	–	0.25 (≈ 0.235 µM)	16 (≈ 15 µM)	1 (≈ 0.939 µM)	4 (≈ 3.75 µM)	0.25 (≈ 0.235 µM)
CC[C@H]1OC(=O)[C@H](C)C(=O)[C@H](C)[C@@H](O[C@@H]2O[C@H](C)C[C@H](N(C)C)[C@H]2O)[C@](C)(OC)C[C@@H](C)C(=O)[C@H](C)[C@H]2N(CCCCn3cnc(-c4cccnc4)c3)C(=O)O[C@]12C [TELITHROMYCIN]	1 (≈ 1.23 µM)	0.25 (≈ 0.308 µM)	0.5 (≈ 0.616 µM)	≤ 0.125	≤ 0.125	> 64	–	0.5 (≈ 0.616 µM)	≤ 0.125	8 (≈ 9.85 µM)	≤ 0.125	–	0.25 (≈ 0.308 µM)
CCC1OC(=O)[C@H](C)[C@@H](O[C@H]2C[C@@](C)(OC)[C@@H](OC(=O)CNCCNC(=O)CSc3cnc4ccccc4n3)[C@H](C)O2)C(C)[C@@H](O[C@@H]2O[C@H](C)C[C@H](N(C)C)[C@H]2O)[C@](C)(O)C[C@@H](C)CN(C)[C@H](C)[C@@H](O)[C@]1(C)O (single isomer, unassigned)	8 (≈ 7.61 µM)	1 (≈ 0.951 µM)	0.25 (≈ 0.238 µM)	≤ 0.125	8 (≈ 7.61 µM)	> 64	8 (≈ 7.61 µM)	–	≤ 0.125	8 (≈ 7.61 µM)	8 (≈ 7.61 µM)	1 (≈ 0.951 µM)	–
O=C(O)c1cn(C2CC2)c2cc(N3CCNCC3)c(F)cc2c1=O [CIPROFLOXACIN]	≤ 0.125	–	–	≤ 0.125	≤ 0.125	–	0.25 (≈ 0.754 µM)	0.25 (≈ 0.754 µM)	2 (≈ 6.04 µM)	0.5 (≈ 1.51 µM)	≤ 0.125	0.25 (≈ 0.754 µM)	≤ 0.125
CC[C@H]1OC(=O)[C@@H](C)[C@H](O[C@@H]2C[C@](C)(OC)[C@H](OC(=O)CNCCCNCCNc3cc4c(=O)c(C(=O)O)cn(C5CC5)c4cc3Cl)[C@@H](C)O2)[C@H](C)[C@H](O[C@H]2O[C@@H](C)C[C@@H](N(C)C)[C@@H]2O)[C@@](C)(O)C[C@H](C)CN(C)[C@@H](C)[C@H](O)[C@@]1(C)O	0.5 (≈ 0.428 µM)	0.25 (≈ 0.214 µM)	0.25 (≈ 0.214 µM)	≤ 0.125	≤ 0.125	> 64	–	–	≤ 0.125	–	≤ 0.125	–	–
CC[C@H]1OC(=O)[C@H](C)C(=O)[C@H](C)[C@@H](O[C@@H]2O[C@H](C)C[C@H](N(C)C)[C@H]2O)[C@](C)(OCC=Cc2cnc3ccccc3c2)C[C@@H](C)C(=O)[C@H](C)[C@H]2NC(=O)O[C@@]21C [CETHROMYCIN]	1 (≈ 1.31 µM)	0.25 (≈ 0.326 µM)	0.25 (≈ 0.326 µM)	≤ 0.125	≤ 0.125	> 64	–	–	≤ 0.125	1 (≈ 1.31 µM)	≤ 0.125	–	–
